Tested on: MS2 coat protein
Assay: apparent Kd, MS2 coat protein; higher = weaker binding; RNA-MaP array; FMN 200 µM where present
Summary of the method: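 Binding was read on Illumina sequencing-chip clusters where stalled E. coli RNA polymerase had transcribed each design. A titration of SNAP-549-labelled MS2 coat protein began at 0.7 or 1.5 nM and doubled to 3 µM, once without ligand and once with constant ligand, in 100 mM Tris-HCl pH 7.5, 80 mM KCl, 4 mM MgCl2, BSA, DTT, yeast tRNA and Tween-20. The apparent Kd is the median of filtered per-cluster binding-curve fits, based on green signal normalised to red-channel RNA signal and control-cluster median Fmax.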

[1] = designed as: ON switch for flavin mononucleotide, no ligand
[2] = ligand present: flavin mononucleotide, designed as: ON switch for flavin mononucleotide
[3] = designed as: OFF switch for flavin mononucleotide, no ligand
[4] = ligand present: flavin mononucleotide, designed as: OFF switch for flavin mononucleotide

| Sequence | apparent Kd [1] | apparent Kd [2] | apparent Kd [3] | apparent Kd [4] |
| --- | --- | --- | --- | --- |
| AUAGAAGACUAGAAGGAUUUAGUUGUAUAUUGUCGAGGUAUAUAAUUAGGUAGGAUAUGGGACAUGAGGAUCACCCAUGUUUUG | 28.2 nM | 15.4 nM | – | – |
| UUAUUAUAUGUAGGAUAUGCAUAUUAUCAUUGUGCAGAAGGACAUGAGGAUCACCCAUGUAUAUUAUUAUUAUAUAUUAUAUAU | – | – | 17.5 nM | 18.5 nM |
| AGUGUAGAGGUGAAGCGAAUUACUGAGGAUAUGACAUGAGGAUCACCCAUGUACACAUCCUCAGGUCAGAAGGCAGUGGUUCUU | – | – | 5.62 nM | 4.8 nM |
| UAAAUUUUAUGAUAUUAUGACAGUAGAAGGCUAUACAUGUUGAUACAUGAGGAUCACCCAUGUAUAGAGGAUAUAUACAAUUAU | – | – | 1050 nM | 315 nM |
| GAAUUCGCAUGAGGAUAUGCACUCAUUUCAUGUGCAGAAGGUAUAACAUUAGACAUGAGGAUCACCCAUGUAUUAGUCAUUAAC | 10.1 nM | 9.37 nM | – | – |
| CAGCGCUGUCGAGAGGAUAUGCGGUGAUGGACAUGAGGAUCACCCAUGUUAGCGAUAGCAUUACGGUAGAAGGCUCUACAGCUGC | 239 nM | 14.2 nM | – | – |
| ACUGUUAGAGUCUUCCUUAUCACAUGAGGAUCACCCAUGUGGAGAAGGGACUGUAUCGUUAUCAGUUAGGAUAUCCAUGUGUGC | – | – | 4.62 nM | 4.72 nM |
| AGCAUGUGAGGAUAUGCGGACUCCGGUAAAUCUGAAGUCCAGUAGAAGGCACAUGAGGAUCACCCAUGUGAGAU | – | – | 43 nM | 110 nM |
| AAGUGUAUAGGAUAUGCGUGGAAAAGGUGUAUUCACCAGCGACAUGAGGAUCACCCAUGUAGAAGGGUAUGUAA | – | – | 94.6 nM | 54.5 nM |
| GGAGUGUGAGGAUAUAUGGUGAAGGUGAAGAGAGAGGAGGAGUAGAAGGUACAUGAGGAUCACCCAUGUUUAGG | – | – | 47 nM | 41.3 nM |
| GGAUCCAACACAGGAUAUGCUGGACUUUGUCCAGCAGAAGGGUGAAGAACAUGAGGAUCACCCAUGUGGAUCCAUAUAUUUAAC | 240 nM | 16.8 nM | – | – |
| CUGAGCAAUGUAGGAUAUCGACUGGAAUACAGUCGAGAAGGACAUGAGGAUCACCCAUGUCAAUGAGUGAAUAAUAAAGCUCAG | – | – | 20.7 nM | 118 nM |
| GGUCGUCACAUGAACAUGAGGAUCACCCAUGUAAAUUCUCAUGAGGAUAUGGAUCCUAAUUGGAUCCAGAAGGCAUGGACGACC | 1090 nM | 333 nM | – | – |
| CAACCGUUGCAGAAGGUUAAAUAAAUCAACUUAUGGACAACAUGAGGAUCACCCAUGUUUUUGUUGAAGGAUAUGCAAGGGUUG | – | – | 6.25 nM | 5.85 nM |
| GCUAUGUCAGGAUAUGCUAGUGCUAGUGAAAGCUAGUGCUAGUAGAAGGGACAUGAGGAUCACCCAUGUGUAGU | – | – | 108 nM | 374 nM |
| UUCAACGAUGAAGGAUAUCUAUGUCCAACAUGAGGAUCACCCAUGUUGAGGAUUACCUAUGUGUAGGAGAAGGUCAAUUUGACU | 7.01 nM | 6.51 nM | – | – |
| AGAUUUGUACAUGAGGAUCACCCAUGUUAAUAGGUGUUUGUCAGAAGGCAUUAAGAGAGAAUUAAUGAGGAUAUGAAGUUUCAU | 59.2 nM | 36.2 nM | – | – |
| UUAAUUUGAGGAUAUACAUUUAACCACAUGAGGAUCACCCAUGUAAUAUCAUGUAUUUGUGUAGAAGGCAGAAUGC | – | – | 18.8 nM | 17.5 nM |
| CCGGAGACGGGUAGCCUGACAUGAGGAUCACCCAUGUAAUACGAGGAUAUGGAUCCUAAUUGGAUCCAGAAGGUGUCAGGCUAC | 908 nM | 729 nM | – | – |
| AUCAGCUCGUCAGGAUAUACGUCACUGCGUCAGCAGUGUGGUAAGAUCACAUGAGGAUCACCCAUGUAGAAGGGACGUGCUGAU | – | – | 13.3 nM | 314 nM |
| AGUUUGUUUGAGAAGGUGAAGUGGAAACAUGAGGAUCACCCAUGUAUUAGGAAGCCUGGUUUUGUCAAGGAUAUCGGGUAAACA | – | 13.9 nM | – | – |
| AUGCUUCACACAGGAUAUACAUGAGGAUCACCCAUGUGUGGGCGGUAGCUCGAAAGAGCUACCGGGUAGAAGGGUGUGAAGCAU | – | – | 27.1 nM | 132 nM |
| AGGACAAGGCAGAAGGGACAUGAGGAUCACCCAUGUACCGUGGUUCAGCAGUCAGGAUAUGCCAUAUGUAAACAUAUCGUAAGA | – | – | 12.1 nM | 108 nM |
| GCCAUCGCAUGAGGAUAUGGCACCGUUUCGGUGCCAGAAGGCAUGUCUUAAGACAUGAGGAUCACCCAUGUAGUUAAGAUGGCA | 860 nM | 56.9 nM | – | – |

| Sequence | apparent Kd [1] | apparent Kd [2] | apparent Kd [3] | apparent Kd [4] |
| --- | --- | --- | --- | --- |
| CGUAACUGCAUAGGAUAUUGAUACAUGAGGAUCACCCAUGUUUUUCGGAUUAUAUAUCUACUUAGCAAGAAGGAUGGAGUUACG | 7.09 nM | 5.15 nM | – | – |
| UGAAACUACGAGAAGGACAUGUGGUCCUUCAGUUACAUGAGGAUCACCCAUGUAGGAUAUCGUAGUUUCAGGAUCGUGAGAUCG | – | – | 34.7 nM | 10.4 nM |
| ACGCAUUGCCUUUGGUAGUGCGUAACAUGAGGAUCACCCAUGUAGGAUAUGGUAGGCUUUGCUUACCAGAAGGACAUUAUAAAC | – | – | 29.3 nM | 48.5 nM |
| UUAUAAAAUAAAGGAUAUUCAUACCGGAAACGGACAUGAGGAUCACCCAUGUGGCGAAAGCCUUGGGAGAAGGUUAAAAUAUAU | 441 nM | 317 nM | – | – |
| GCGUUACAUGAGGAUCACCCAUGUGAGGAUAUGGUUCGGUACUGUCCUGUCGCGUACUCCAGAAGGCACGGGUG | – | – | 200 nM | 115 nM |
| CCAUGUUAGCAGGAUAUGCAAUUAUUCUUUUAAGCAGAAGGGCUUACAUGAGGAUCACCCAUGUAACAUUUCAU | – | – | 17.3 nM | 85.4 nM |
| UUAUUCAGAGGAUAUGCGCAUAGAUAAGACUUUUUUUCUUAACAUGAGGAUCACCCAUGUAGAAGGCUGUAAUU | – | – | 18.4 nM | 18.7 nM |
| UCCAGACAUGAGGAUCACCCAUGUGAGGAUAUGAUGCGAUCGUCGAAAGACGAUAGCAUCAGAAGGCACGUAUG | – | – | 33.7 nM | 48.3 nM |
| CAGCCCUGAGGAUAUCCCUACUUGUACAUGAGGAUCACCCAUGUUCUCCUCUGGGCUUCGGGAGAAGGCAGGUCUC | – | – | 14.6 nM | 16.8 nM |
| UGGUACUAGGGAGGAUAUGAGAAGAUACAUGAGGAUCACCCAUGUUUAAGAAUGCCGAGAGGCAACUAGAAGGCCCUAGUACCU | 7.85 nM | 5.23 nM | – | – |
| UCGUAACGAGGAUAUACAAGGGUCAGGCCCGCCUGACACACACAUGAGGAUCACCCAUGUAGAAGGUGUAGCGC | – | – | 19.4 nM | 18.4 nM |
| AGGUCAACCACAGGAUAUGGCUAGCAUAGCUAGCCAGAAGGGUGGUCGUAACCAUGUAAAUACAUGAGGAUCACCCAUGUAUCC | 235 nM | 66.5 nM | – | – |
| GUUACCGUAGGAUAUACAUGAGGAUCACCCAUGUACUCAGUCGAUGGAUAAGAGUACUGUAGAAGGGCGCCGGC | – | – | 140 nM | 150 nM |
| GGUCCACAUGAGGAUCACCCAUGUUAGGAUAUCUCGCCCGAGUCGUUAUGGGCCGGGCAGAGAAGGAAUGUGAA | – | – | 21.7 nM | 20.2 nM |
| UUGUUCUGAGGAUAUACAUGAGGAUCACCCAUGUGUUUCUGCUAGGAGACUAGCGAAUGUAGAAGGCUGUUCUC | – | – | 19.4 nM | 19.9 nM |
| GAGUUGAACGAGAAGGCCACUACAUGAGGAUCACCCAUGUCGUAGAGUAUUGGAGGAUAUCGAUAGGCGUCUCAUGAGGACAUA | – | – | 25.1 nM | 13.4 nM |
| CGCUACUACCAGAAGGACAUGAGGAUCACCCAUGUAGGAUAUGGGUUACAAGUUCCUGUGUAAAGAAACUACGCUACGUAUGCG | 715 nM | 31.7 nM | – | – |
| UGGUACUAUGGAGGAUAUGGGAAGAUACAUGAGGAUCACCCAUGUUUAAGAAUGCCGAGAGGCAACUAGAAGGCCCUAGUACCU | 349 nM | 32.7 nM | – | – |
| GGAGGACAUGAGGAUCACCCAUGUGGAUGGGCGCUAGGAUAUGCGAGAGGGAAGAGUGGAGCAGAAGGAGUGGGUU | 50.8 nM | 47.3 nM | – | – |
| CCGGAGUCAGGAUAUACGAACAUGUCGCCAGAUGUCAAGGUACAUGAGGAUCACCCAUGUAGAAGGGAGGAGAA | – | – | 96.1 nM | 56.8 nM |
| AGGAAACAUGAGGAUCACCCAUGUAAAUAUGGGCGAGGAUAUCGAAAGAAAAGAAAGAAACGAGAAGGCGCAAAAG | 324 nM | 77.7 nM | – | – |
| AAAGCAACAUGAGGAUCACCCAUGUAGGAUAUCGCUAUUGUAAUCAUGAAACAUGAUUACAAUAGCGAGAAGGACAUAUGCUGG | – | – | 21.7 nM | 23.3 nM |
| UUGGACGUCGUCGGAUAUGUAGGAUAUUCCUACAUGAGGAUCACCCAUGUUGACAUGGAAGAAGGACAGAAGGACGAUGUCCAU | 83 nM | 4.6 nM | – | – |
| AGCGAUGCAGGAUAUCCGCGGCUACACAUGAGGAUCACCCAUGUUAGGGUCGUGUUGCCAGGAGAAGGGCAAGGAU | – | – | 28.8 nM | 78.1 nM |

From the EternaBench riboswitch data
